In ChEMBL document CHEMBL1125740, “Heterocyclic quinones. 17. A new in vivo active antineoplastic drug: 6,7-bis(1-aziridinyl)-4-[[3-(N,N-dimethylamino)propyl]amino]-5,8- quinazolinedione” (J Med Chem, 1991):
Where “and” joins values, the source holds several entries; their conditions need not be identical. Identical values can stand only once.

Assays:
[1] = test system: P388; test: Compound was evaluated in vivo for antitumor activity after intraperitoneal administration against P388 (1313) for total dose at an optimal dose of 1 mg/kg/injection; format: functional, Mus musculus
[2] = Compound was evaluated in vivo for antitumor activity against Glasgow osteogenic sarcoma after injecting the compound intravenously for toxicity related death.; format: functional, Mus musculus
Summary of the method: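 Glasgow osteogenic sarcoma in C57Bl/6-derived hosts: 30-60 mg fragments implanted sc by trocar on day 0. Drug given iv on days 3, 6 and 9, 7 mice per group. Tumors measured by caliper. Median tumor burden recorded on day 10. Body weight change per mouse recorded at nadir. Toxicity-related deaths counted.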

[3] = test system: B16; test: Compound was evaluated in vivo for antitumor activity against B16 melanoma after injecting the compound intravenously for optimal dose; format: functional, Mus musculus
Summary of the method: (§1)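 30-60 mg tumor fragments implanted sc by trocar on day 0 into C57Bl/6-derived hosts (B16) or C3H/He-derived hosts (16/C). Drug given iv on days 6, 9 and 13 (B16) or 6, 9 and 12 (16/C), 10 mice per group. Tumors measured by caliper. T/C % taken from median tumor burden of treated vs control groups on day 15 (B16) or day 14 (16/C). Body weight change per mouse recorded at nadir.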

[4] = test system: L1210; test: Compound was evaluated in vivo for antitumor activity after intraperitoneal administration against L1210(935) for tumor free survivors at an optimal dose of 0.5 mg/kg/injection at 1 day schedule.; format: functional, Mus musculus
Summary of the method: (§2)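 L1210 leukemia, maintained in DBA/2 mice, was given ip as 10⁵ cells on day 0 to F1 hybrid or strain-of-origin mice over 18 g, in groups of 8. Dosing was ip from day 1, and mortality was checked daily. Median day of death counts dying mice only. %ILS = 100×(treated − control median day of death)/control median. Tumor-free survivors were counted on day 60. Weight change is g/mouse at nadir.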

[5] = test system: P388; test: Compound was evaluated in vivo for antitumor activity after intraperitoneal administration against P388/L-PAM(14) for change in body weight at an optimal dose of 0.5 mg/kg/injection at 1,4,7,11 day schedule.; format: functional, Mus musculus
[6] = test system: L1210; test: Compound was evaluated in vivo for antitumor activity after intraperitoneal administration against L1210(935) for mortality range at an optimal dose of 0.1 mg/kg/injection at 1-4 day schedule.; format: functional, Mus musculus; summary of the method: as §2
[7] = test system: P388; test: Compound was evaluated in vivo for antitumor activity after intraperitoneal administration against P388/L-PAM(12) for tumor free survivors at an optimal dose of 0.75 mg/kg/injection; format: functional, Mus musculus
[8] = test system: P388; test: Compound was evaluated in vivo for antitumor activity after intraperitoneal administration against P388 (1313) for % increase in life span at an optimal dose of 0.5 mg/kg/injection; format: functional; details: Mus musculus, P388, ip
[9] = test system: L1210; test: Compound was evaluated in vivo for antitumor activity after intraperitoneal administration against L1210(935) for total dose at an optimal dose of 0.5 mg/kg/injection at 1,4,7,11day schedule.; format: functional, Mus musculus; summary of the method: as §2
[10] = test system: L1210; test: Compound was evaluated in vivo for antitumor activity after intraperitoneal administration against L1210(935) for total dose at an optimal dose of 0.125 mg/kg/injection at 1,4,7,11day schedule.; format: functional, Mus musculus; summary of the method: as §2
[11] = test system: L1210; test: Compound was evaluated in vivo for antitumor activity after intraperitoneal administration against L1210(935)for % increase in life span at an optimal dose of 0.125 mg/kg/injection at 1,4,7,11day schedule.; format: functional; details: Mus musculus, L1210, ip; summary of the method: as §2
[12] = test system: L1210; test: Compound was evaluated in vivo for antitumor activity after intraperitoneal administration against L1210(935)for % increase in life span at an optimal dose of 1 mg/kg/injection at 1 day schedule.; format: functional; details: Mus musculus, L1210, ip, 24 h; summary of the method: as §2
[13] = test system: P388; test: Compound was evaluated in vivo for antitumor activity after intraperitoneal administration against P388/L-PAM(14) for median day of death at an optimal dose of 0.125 mg/kg/injection at 1,4,7,11 day schedule.; format: functional, Mus musculus
[14] = test system: L1210; test: Compound was evaluated in vivo for antitumor activity after intraperitoneal administration against L1210(935) for median day of death at an optimal dose of 0.5 mg/kg/injection at 1,4,7,11day schedule.; format: functional, Mus musculus; summary of the method: as §2
[15] = test system: P388; test: Compound was evaluated in vivo for antitumor activity after intraperitoneal administration against P388 (1313) for median day of death at an optimal dose of 0.5 mg/kg/injection; format: functional, Mus musculus
[16] = test system: P388; test: Compound was evaluated in vivo for antitumor activity after intraperitoneal administration against P388/L-PAM(12) for mortality range at an optimal dose of 0.75 mg/kg/injection; format: functional, Mus musculus
[17] = test system: P388; test: Compound was evaluated in vivo for antitumor activity after intraperitoneal administration against P388/L-PAM(14) for change in body weight at an optimal dose of 1 mg/kg/injection; format: functional, Mus musculus
[18] = test system: P388; test: Compound was evaluated in vivo for antitumor activity after intraperitoneal administration against P388/L-PAM(14) for mortality range at an optimal dose of 1 mg/kg/injection; format: functional, Mus musculus
[19] = test system: P388; test: Compound was evaluated in vivo for antitumor activity after intraperitoneal administration against P388 (1313) for tumor free survivors at an optimal dose of 0.5 mg/kg/injection on day 60; format: functional, Mus musculus
[20] = test system: P388; test: Compound was evaluated in vivo for antitumor activity after intraperitoneal administration against P388 (1313) for median day of death at an optimal dose of 0.4 mg/kg/injection; format: functional, Mus musculus
[21] = test system: M5076; test: Compound was evaluated in vivo for antitumor activity against M5076 after injecting the compound intravenously for percent T/C; format: functional, Mus musculus
[22] = Compound was evaluated in vivo for antitumor activity against mammary adenocarcinoma 16/C after injecting the compound intravenously for change in body weight.; format: functional, Mus musculus; summary of the method: as §1
[23] = Compound was evaluated in vivo for antitumor activity against mammary adenocarcinoma 16/C after injecting the compound intravenously for median tumor burden; format: functional, Mus musculus; summary of the method: as §1
[24] = test system: P388; test: Compound was evaluated in vivo for antitumor activity after intraperitoneal administration against P388/L-PAM(14) for median day of death at an optimal dose of 0.2 mg/kg/injection at 1,2,3,4 day schedule.; format: functional, Mus musculus
[25] = test system: B16; test: Compound was evaluated in vivo for antitumor activity against B16 melanoma 2 after injecting the compound intravenously for percent T/C; format: functional, Mus musculus
[26] = test system: P388; test: Compound was evaluated in vivo for antitumor activity after intraperitoneal administration against P388/L-PAM(14) for total dose at an optimal dose of 0.1 mg/kg/injection at 1,2,3,4 day schedule.; format: functional, Mus musculus
[27] = Compound was evaluated in vivo for antitumor activity against mammary adenocarcinoma 16/C after injecting the compound intravenously for optimal dose; format: functional, Mus musculus; summary of the method: as §1
[28] = test system: B16; test: Compound was evaluated in vivo for antitumor activity against B16 melanoma 1 after injecting the compound intravenously for median tumor burden; format: functional, Mus musculus
[29] = test system: P388; test: Compound was evaluated in vivo for antitumor activity after intraperitoneal administration against P388/L-PAM(14) for tumor free survivors at an optimal dose of 0.4 mg/kg/injection at 1,2,3,4 day schedule.; format: functional, Mus musculus

CN(C)CCCNc1ncnc2c1C(=O)C(N1CC1)=C(N1CC1)C2=O
Optimal dose [1]: 1 mg/kg
Toxicity [2]: 0
Optimal dose [3]: 0.4 mg/kg and 0.2 mg/kg
Survivors [4]: 0
Change in body weight [5]: 0.7 g mouse-1
Mortality [6]: 14 days
Survivors [7]: 0
ILS at 0.5 mg/kg [8]: 108%
Total dose [9]: 2 mg/kg
Total dose [10]: 0.5 mg/kg
ILS at 0.125 mg/kg [11]: 18%
ILS at 1 mg/kg [12]: 27%
Median day of death [13]: 15.5
Median day of death [14]: 14
Median day of death [15]: 25
Mortality [16]: 19
Change in body weight [17]: -1.2 g mouse-1
Mortality [18]: 26 days
Survivors [19]: 0
Median day of death [20]: 23
T/C [21]: 58%
Change in body weight [22]: 0.5 g mouse-1 and 1 g mouse-1
Tumor burden [23]: 1265 mg
Median day of death [24]: 19
T/C [25]: 53%
Total dose [26]: 0.4 mg/kg
Optimal dose [27]: 0.4 mg/kg and 0.2 mg/kg
Tumor burden [28]: 27.8
Survivors [29]: 0
